{"data": "Measurements pooled from the literature", "medium": "Caco-2", "note": "Protocols differ between the studies behind these lines."}
{"SMILES": "CN(C)C(=O)c1cc2cnc(Nc3ccc(N4CCNCC4)cn3)nc2n1C1CCCC1", "endpoint": "Papp", "value": "1.83 ×10⁻⁶ cm/s"}
{"SMILES": "O=c1c(O)c(-c2ccc(O)c(O)c2)oc2cc(O)cc(O)c12", "conditions": "1 mg/mL, pH 7.4", "endpoint": "Papp", "value": "1.7 ×10⁻⁶ cm/s"}
{"SMILES": "CO[C@@H](C[C@H]1C(C)=CC[C@@H]2[C@]3(C)C[C@H](O[C@@H]4O[C@@H](C)[C@H](OC(=O)c5cccc(O)c5)[C@@H](O[C@@H]5O[C@H](CO)[C@@H](O)[C@H](O)[C@H]5NC(C)=O)[C@H]4O)[C@@H](O)C(C)(C)[C@H]3CC[C@]21C)[C@H](N)C(=O)O.O=C(O)C(F)(F)F", "conditions": "5 µM, 1 h", "endpoint": "Papp B→A", "value": "0.05 ×10⁻⁶ cm/s"}
{"SMILES": "CCN1C(=O)N(c2c(F)c(OC)cc(OC)c2F)Cc2cnc3[nH]c(CN4CCOCC4)cc3c21", "conditions": "50 µM", "endpoint": "Papp", "value": "11 ×10⁻⁶ cm/s"}
{"SMILES": "Cn1c(=O)c2c(nc(S)n2C)n(C)c1=O", "conditions": "10 µM, 2 h", "endpoint": "Papp B→A", "value": "3 ×10⁻⁶ cm/s"}
{"SMILES": "CNC(=C[N+](=O)[O-])NCCSCc1ccc(CN(C)C)o1", "endpoint": "Papp B→A", "value": "2 ×10⁻⁶ cm/s"}
{"SMILES": "CC(C)c1cccc2c(-c3ccccc3)cc(-c3ccc(-c4ccc(C(=O)O)cc4)[nH]3)nc12", "endpoint": "Papp B→A", "value": "1.11 ×10⁻⁶ cm/s"}
{"SMILES": "CNCc1cc(-c2ccccc2F)n(S(=O)(=O)c2cccnc2)c1", "endpoint": "Papp", "value": "17.8 ×10⁻⁶ cm/s"}
{"SMILES": "Cn1c(S)nc2c1c(=O)n(Cc1ccccc1)c(=O)n2C", "conditions": "10 µM, 2 h", "endpoint": "Papp B→A", "value": "30.5 ×10⁻⁶ cm/s"}
{"SMILES": "Nc1cc(N2CCCCC2)nc(N)[n+]1[O-]", "conditions": "10 µM, 2 h, pH 7.4", "endpoint": "Papp B→A", "value": "7.19 ×10⁻⁶ cm/s"}
{"SMILES": "CC(C)NCC(O)COc1cccc2ccccc12 (centres unmarked)", "conditions": "10 µM, 2 h, pH 7.4", "endpoint": "Papp B→A", "value": "9.99 ×10⁻⁶ cm/s"}
{"SMILES": "O=c1c(O[C@@H]2O[C@H](CO)[C@@H](O)[C@H](O)[C@H]2O)c(-c2ccc(O)c(O)c2)oc2cc(O)cc(O)c12", "conditions": "1 mg/mL, pH 7.4", "endpoint": "Papp", "value": "2.05 ×10⁻⁶ cm/s"}
{"SMILES": "CC(C)(/C=C(\\C#N)C(=O)N1CCC[C@@H](n2nc(-c3ccc(Oc4ccccc4)cc3F)c3c(N)ncnc32)C1)N1CCN(C2COC2)CC1", "conditions": "1 µM", "endpoint": "Papp", "value": "1.7 ×10⁻⁶ cm/s"}
{"SMILES": "CC1=C2C(=O)O[C@@H](c3ccoc3)[C@]2(C)CCC1", "conditions": "1 mg/mL, 4 h, pH 7.4", "endpoint": "Papp", "value": "> 10 ×10⁻⁶ cm/s"}
{"SMILES": "N#C[C@H](C[C@@H]1CCCNC1=O)NC(=O)[C@H](CC1CC1)NC(=O)c1cc2cccc(Cl)c2[nH]1", "endpoint": "Papp", "value": "0.36 ×10⁻⁶ cm/s"}
{"SMILES": "C[C@H]1O[C@@H](O[C@H]2[C@@H](O)C[C@H](O[C@H]3[C@@H](O)C[C@H](O[C@H]4CC[C@@]5(C)[C@H](CC[C@@H]6[C@@H]5C[C@@H](O)[C@]5(C)[C@@H](C7=CC(=O)OC7)CC[C@]65O)C4)O[C@@H]3C)O[C@@H]2C)C[C@H](O)[C@@H]1O", "conditions": "10 µM, 2 h, pH 7.4", "endpoint": "Papp B→A", "value": "9.63 ×10⁻⁶ cm/s"}
{"SMILES": "O=C(c1cc(Cc2n[nH]c(=O)c3ccccc23)ccc1F)N1CCN(C(=O)C2CC2)CC1", "endpoint": "Papp", "value": "7.75 ×10⁻⁶ cm/s"}
